Experimental data collected from several papers.
Compare with care: the assays were run in different laboratories.
LRRK2: Leucine-rich repeat serine/threonine-protein kinase 2 (LRRK2, Homo sapiens, UniProt Q5S007)
LRRK2 G2019S: Leucine-rich repeat serine/threonine-protein kinase 2 (LRRK2, Homo sapiens, UniProt Q5S007, G2019S)

SMILES | target | read-out | method | tested at | remaining binding [%]
COCCOc1nc(-c2ccc(Cl)nc2)nc2c1CN(C(=O)c1ncn3ccccc13)CC2 | LRRK2 | cell-free assay | competition with immobilised ligand | 0.1 µM | 100
O=C(Nc1c[nH]nc1C(=O)NC1CCNCC1)c1cc(F)cc(F)c1 | LRRK2 | binding | competition with immobilised ligand | 1 µM | 92
CN1CCN(c2ccc(Nc3nccc(-c4cccc([N+](=O)[O-])c4)n3)cc2C(F)(F)F)CC1 | LRRK2 G2019S | binding | – | 10 µM | 49
O=C(c1ccc(Nc2ncc(Cl)c(-c3ccc(Cl)s3)n2)cc1)N1CCC(N2CCCC2)CC1 | LRRK2 | binding | competition with immobilised ligand | 1 µM | 3.3
c1cnn2ncc(-c3ccnc(N4CCC45COC5)n3)c2c1 | LRRK2 G2019S | binding | – | 1 µM | 21
Nc1c(C(=O)NCc2ccc(C(=O)NCCCC3CCCCC3)cc2)cnn1-c1ccccc1 | LRRK2 | binding | competition with immobilised ligand | 1 µM | 39
COc1cnc(Nc2cccc(S(N)(=O)=O)c2)nc1N1CCN(c2ccccc2)C(=O)C1 | LRRK2 | binding | competition with immobilised ligand | 1 µM | 95
O=C(O)[C@@H]1[C@@H](Cn2nnc3ccccc3c2=O)CC[C@H]1C(=O)c1ccc(OCCC2CCOCC2)cc1 | LRRK2 | cell-free assay | competition with immobilised ligand | 1 µM | 100
CN(c1nccc(-c2cnn3ncccc23)n1)C1CC1 | LRRK2 | binding | – | 1 µM | 100
COc1ncc2cc3ccccc3nc2c1C#N | LRRK2 | cell-free assay | competition with immobilised ligand | 5 µM | 100
O=C(NCCCN1CCOCC1)c1ccc(Nc2nccc(-c3cc4ccccc4s3)n2)cc1 | LRRK2 G2019S | binding | competition with immobilised ligand | 1 µM | 69
CC1CCCN1c1nccc(-c2cnn3ncccc23)n1 (centres unmarked) | LRRK2 G2019S | binding | – | 1 µM | 100
Cc1c(C(=O)O)cc(-c2ccc(C3CCNCC3)cc2)c2ccc(-c3ccc(C(F)(F)F)cc3)cc12 | LRRK2 G2019S | binding | competition with immobilised ligand | 1 µM | 100
CN(C)c1nccc(-c2cnc3ncccn23)n1 | LRRK2 G2019S | binding | – | 1 µM | 71
c1cncc(-c2cccc(Nc3nccc(NC4CCCCC4)n3)c2)c1 | LRRK2 | binding | competition with immobilised ligand | 10 µM | 49
CCC(=O)N[C@@H]1CC[C@H](C(=O)N(C)c2ccc(-c3nc4ccccc4o3)cc2)C1 | LRRK2 G2019S | cell-free assay | competition with immobilised ligand | 1 µM | 100
CCN1CCN(Cc2ccc(C(=O)Nc3ccc(C)c(Oc4ccc5c(c4)CC(=O)N5)c3)cc2C(F)(F)F)CC1 | LRRK2 G2019S | binding | competition with immobilised ligand | 1 µM | 100
Cc1nc(C2CCN(C(=O)c3ccc(OC(F)(F)F)cc3N)CC2)c2ncc(N3CCN(C)CC3)cc2n1 | LRRK2 G2019S | cell-free assay | competition with immobilised ligand | 1 µM | 100
O=C(c1ccc(Nc2ncc(Cl)c(-c3cc4ccccc4s3)n2)cc1)N1CCC(N2CCCC2)CC1 | LRRK2 | binding | competition with immobilised ligand | 1 µM | 12
CN(CCCC(F)(F)F)c1nccc(-c2cnn3ncccc23)n1 | LRRK2 G2019S | binding | – | 1 µM | 100
C[C@@H](c1ccc(-n2cnc3c(N)ncnc32)cc1)N1CCc2nn(C)c(Cc3ccccc3)c2C1=O | LRRK2 | binding | competition with immobilised ligand | 0.1 µM | 93
CN(C)CC#Cc1ccc(OCCCc2sc(N3CCc4cccc(C(=O)Nc5nc6ccccc6s5)c4C3)nc2C(=O)O)c(F)c1 | LRRK2 G2019S | cell-free assay | competition with immobilised ligand | 1 µM | 100
N[C@@H]1CCN(c2nccc(-c3cnn4ncccc34)n2)C1 | LRRK2 | binding | – | 1 µM | 100
